Measured values as given in ChEMBL document CHEMBL3525987, “Assessment of exposure of metabolites in preclinical species and humans at steady state from the single-dose radiolabeled absorption, distribution, metabolism, and excretion studies: a case study” (Drug Metab Dispos, 2012).

What was measured:
Conditions in all cases: in vivo
Canis familiaris [1] = test: Drug level in beagle dog plasma at 10 mg/kg, po administered as single dose measured after 24 hrs by liquid scintillation counting; type: ADME, organism-based, Canis lupus familiaris; design: dose 10 mg/kg, dosed compound name [14C]lixivaptan, route oral
Procedure, shortened: (§1)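 Four male beagles fasted 18 h were gavaged once with [14C]lixivaptan at 10 mg/kg (2 ml/kg). The 5.0 mg/ml suspension was in deionized water with pluronic F68 (1.04 µCi/mg). Jugular K2EDTA plasma was taken at 2, 8 and 24 h and extracted twice with 2 volumes of acetonitrile. Profiling used C18 radio-HPLC (ammonium formate/acetonitrile gradient) with on-line flow scintillation detection. Each peak is reported as percent of plasma radioactivity.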

Homo sapiens [2] = test: Drug level in human plasma at 100 mg, po administered as single dose measured after 2 hrs by liquid scintillation counting; type: ADME, organism-based; design: dosed compound name [14C]lixivaptan
Procedure, shortened: (§2)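 Healthy male volunteers fasted ≥10 h, given single oral 100 mg (200 µCi) [14C]drug as two 50-mg capsules with 250 ml water. Plasma (from ~50 ml blood) at 0.5, 2, 4, 8, 12, 24, 36 h, profiled per subject. Acetonitrile extraction, C18 radio-HPLC with 0.2% formic acid acetonitrile/water gradient, on-line radioactivity detection as % plasma radioactivity; ng-equiv/ml from % × total radioactivity.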

Rattus norvegicus [3] = test: Drug level in female Sprague-Dawley rat plasma at 10 mg/kg, po administered as single dose via gavage measured after 1 hr by liquid scintillation counting; type: ADME, organism-based; design: dose 10 mg/kg, dosed compound name [14C]lixivaptan, route oral
Procedure, shortened: (§3)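 Sprague-Dawley rats (9/gender) were fasted 18 h and gavaged once with [14C]lixivaptan at 10 mg/kg (10 ml/kg), about 29.8 µCi/mg, suspended in deionized water with pluronic F68. Plasma came by cardiac puncture under isoflurane at 1, 8 and 24 h (3/gender/time) and was extracted twice with 2 volumes of acetonitrile. C18 radio-HPLC with a flow scintillation detector gave percent of plasma radioactivity per peak.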

Homo sapiens [4] = test: AUC(0 to infinity) as total radioactivity in human plasma at 100 mg, po administered as single dose by LC-MS/MS analysis; type: ADME, organism-based; design: dose 100 mg, route oral, dosed compound name [14C]lixivaptan, time infinity
Procedure, shortened: (§4)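 Fasted healthy males took one oral 100 mg (200 µCi) [14C]lixivaptan dose. Plasma was drawn from predose to 144 h. Total radioactivity was measured by LSC and converted to ng-equiv/ml via the dose specific activity; lixivaptan by validated LC-MS/MS. Noncompartmental analysis: Cmax observed; kel by log-linear regression; AUC0-t by linear trapezoid; extrapolation as Cest/kel.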

Homo sapiens [5] = test: Half life as total radioactivity in human plasma at 100 mg, po administered as single dose by LC-MS/MS analysis; type: ADME, organism-based; design: dosed compound name [14C]lixivaptan
Procedure, shortened: (§5)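 Single oral 100 mg [14C]drug to healthy male volunteers; plasma at 0.25-144 h. Parent by validated LC-MS/MS, total radioactivity by LSC as ng-equiv/ml; Tmax from observed data; t1/2 = 0.693/kel from log-linear terminal regression.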

Canis familiaris [6] = test: Drug recovery in cage wash/debris of male beagle dog at 10 mg/kg, po administered as single dose via gavage measured after 168 hrs by liquid scintillation counting; type: ADME, organism-based, Canis lupus familiaris; design: dose 10 mg/kg, dosed compound name [14C]lixivaptan, route oral
Procedure, shortened: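 Four male beagles got 10 mg/kg (2 ml/kg) [14C]drug suspension (5.0 mg/ml, pluronic F68/water, 1.04 µCi/mg) by gavage. Urine and feces collected over dry ice at 0-8, 8-24 h, then every 24 h to 7 days; urine by LSC, fecal homogenates combusted then LSC; cage wash/debris included; % of dose.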

Canis familiaris [7] = test: AUC (0 to 24 hrs) in beagle dog at 10 mg/kg, po administered as single dose; type: ADME, organism-based, Canis lupus familiaris, Plasma; design: time < 24 hr, dose 10 mg/kg, dosed compound name [14C]lixivaptan, route oral; procedure, shortened: as §1
Homo sapiens [8] = test: Drug level in human plasma at 100 mg, po administered as single dose measured after 4 hrs by liquid scintillation counting; type: ADME, organism-based; design: dosed compound name [14C]lixivaptan; procedure, shortened: as §2
Homo sapiens [9] = test: Tmax as total radioactivity in human plasma at 100 mg, po administered as single dose by LC-MS/MS analysis; type: ADME, organism-based; design: dosed compound name [14C]lixivaptan; procedure, shortened: as §5
Rattus norvegicus [10] = test: AUC(0 to infinity) as total radioactivity in male Sprague-Dawley rat plasma at 10 mg/kg, po administered as single dose via gavage […]; type: ADME, organism-based; design: time infinity, dose 10 mg/kg, dosed compound name [14C]lixivaptan, route oral
Procedure, shortened: (§6)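 Jugular-cannulated Sprague-Dawley rats (5/gender) were fasted 18 h and gavaged once with 10 mg/kg [14C]lixivaptan suspended in water/pluronic F68. K2EDTA blood was taken at 0.25–168 h, with donor blood replaced from 1 h on. Total radioactivity was read by LSC (ng-equiv/ml) and parent by validated LC-MS/MS. Noncompartmental Cmax, log-linear kel and trapezoidal AUC followed.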

Homo sapiens [11] = test: Cmax as total radioactivity in human plasma at 100 mg, po administered as single dose by LC-MS/MS analysis; type: ADME, organism-based; design: dose 100 mg, route oral, dosed compound name [14C]lixivaptan; procedure, shortened: as §4
Canis familiaris [12] = test: Total Drug recovery in male beagle dog at 10 mg/kg, po administered as single dose via gavage measured after 168 hrs by liquid scintillation counting; type: ADME, organism-based, Canis lupus familiaris; design: dose 10 mg/kg, dosed compound name [14C]lixivaptan, route oral
Procedure, shortened: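 Four male dogs, fasted 18 h, given [14C]drug by gavage as a 5.0 mg/ml suspension in pluronic F68/deionized water (2 ml/kg, 1.04 μCi/mg), followed by a 10 ml water rinse. Urine and feces collected frozen over dry ice at 0-8, 8-24 h, then every 24 h for 7 days. Feces combusted before LSC; total includes cage wash/debris.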

[13] = Drug recovery in urine of female Sprague-Dawley rat at 10 mg/kg, po administered as single dose via gavage measured after 168 hrs by liquid scintillation counting; type: ADME, organism-based; design: dose 10 mg/kg, dosed compound name [14C]lixivaptan, route oral
Procedure, shortened: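 Intact SD rats (3/gender) dosed by gavage with [14C]drug 10 mg/kg (10 ml/kg, pluronic F68/water), housed in metabolism cages; urine and feces at 0-8, 8-24 h, then every 24 h to 7 days. Urine counted by LSC; feces homogenized 20% w/w in water, combusted, trapped CO2 counted; cage wash/debris included; % of dose.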

[14] = Drug recovery in bile of bile duct-cannulated male Sprague-Dawley rat at 10 mg/kg, po administered as single dose via gavage measured from 0 to 48 hrs by liquid scintillation counting; type: ADME, organism-based; design: dose 10 mg/kg, dosed compound name [14C]lixivaptan, route oral
Procedure, shortened: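 Bile-duct cannulated SD rats (n=5) got single gavage of [14C]drug 10 mg/kg as pluronic F68/water suspension. Bile collected on wet ice at 0-4, 4-8, 8-24, 24-48 h; drinking water supplemented with bile salts and electrolytes. Duplicate aliquots counted by liquid scintillation; expressed as % of dose.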

Rattus norvegicus [15] = test: AUC(0 to t) as total radioactivity in female Sprague-Dawley rat plasma at 10 mg/kg, po administered as single dose via gavage by LC-MS/MS analysis; type: ADME, organism-based; design: dose 10 mg/kg, dosed compound name [14C]lixivaptan, route oral; procedure, shortened: as §6
Rattus norvegicus [16] = test: AUC (0 to 24 hrs) in female Sprague-Dawley rat at 10 mg/kg, po administered as single dose via gavage; type: ADME, organism-based, Plasma; design: time < 24 hr, dose 10 mg/kg, dosed compound name [14C]lixivaptan, route oral; procedure, shortened: as §3
Homo sapiens [17] = test: AUC (0 to 24 hrs) in human at 100 mg, po administered as single dose; type: ADME, organism-based, Plasma; design: time < 24 hr, dose 100 mg, route oral, dosed compound name [14C]lixivaptan
Procedure, shortened: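 Healthy young men fasted 10 h and took one oral dose of [14C]lixivaptan, 100 mg (200 µCi) as two capsules with water, eating 4 h later. Plasma from each subject at 0.5, 2, 4, 8, 12, 24 and 36 h was acetonitrile-extracted and profiled by C18 radio-HPLC (formic acid/acetonitrile gradient) with flow detection. Component concentrations were % of radioactivity × total plasma radioactivity, giving AUC0-24 in ng-equiv.h/ml.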

Rattus norvegicus [18] = test: Tmax as total radioactivity in female Sprague-Dawley rat plasma at 10 mg/kg, po administered as single dose via gavage by LC-MS/MS analysis; type: ADME, organism-based; design: dose 10 mg/kg, dosed compound name [14C]lixivaptan, route oral
Procedure, shortened: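 Jugular-vein cannulated SD rats (5/gender) given gavage [14C]drug 10 mg/kg in pluronic F68/water; K2EDTA blood 0.25-168 h with donor blood replacement. Parent by validated LC-MS/MS, radioactivity by LSC; Tmax observed; t1/2 = 0.693/kel by terminal log-linear regression.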

Compound recovery (Canis familiaris [1]): 7.4%
Compound recovery (Homo sapiens [2]): 13.4%
Compound recovery (Rattus norvegicus [3]): 29.9%
AUC (Homo sapiens [4]): 26200 ng.Eq.hr/ml
t1/2 (Homo sapiens [5]): 25.5 h
Radiolabel recovery (Canis familiaris [6]): 4.9%
AUC (Canis familiaris [7]): 11200 ng.Eq.hr/ml
Compound recovery (Homo sapiens [8]): 8%
Tmax (Homo sapiens [9]): 1.2 h
AUC (Rattus norvegicus [10]): 67100 ng.Eq.hr/ml
Cmax (Homo sapiens [11]): 1770 ngequiv/ml
Radiolabel recovery (Canis familiaris [12]): 95.9%
Radiolabel recovery [13]: 7.6%
Radiolabel recovery [14]: 65.4%
AUCt (Rattus norvegicus [15]): 36700 ng.Eq.hr/ml
AUC (Rattus norvegicus [16]): 5580 ng.Eq.hr/ml
AUC (Homo sapiens [17]): 1860 ng.Eq.hr/ml
Tmax (Rattus norvegicus [18]): 1.4 h
SMILES: Cc1ccc(F)cc1[14C](=O)Nc1ccc(C(=O)N2Cc3cccn3Cc3ccccc32)c(Cl)c1
